The values below come from ChEMBL document CHEMBL1139305, “Design, synthesis and pharmacological screening of novel antihypertensive agents using hybrid approach” (Bioorg Med Chem, 2009).

The structures appear in SMILES notation. Converted amounts (≈) assume the structure as drawn. The source made the active and inactive calls. No cut-off for these calls is given here.

For test [1], the system named is Rattus norvegicus. As to the kind of experiment: Effect on heart rate in anesthetized Wistar rat assessed as number of Q-T-intervals at 40 mg/kg, ip after 30 mins by electrocardiography. Type of test: functional. As to conditions: route intraperitoneal. The gist of the method: (§1)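 Wistar rats (250–300 g) anaesthetised with thiopental 60 mg/kg ip, then given compound ip at 40 mg/kg in 0.5% aqueous methyl cellulose. ECG recorded by transducer, with heart rate (beats/min) and P–Q, QRS and Q–T intervals (ms) taken at 0, 15, 30, 45 and 60 min after dosing.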

The subject of test [2] is Rattus norvegicus. Kind of test: Effect on heart rate in anesthetized Wistar rat assessed as number of beats per minutes at 40 mg/kg, ip after 15 mins by electrocardiography. The class given is functional. As to conditions: route intraperitoneal. The gist of the method:
as §1

Test [3] has as its system Rattus norvegicus. Kind of test: Effect on heart rate in anesthetized Wistar rat assessed as number of QRS complex at 40 mg/kg, ip after 60 mins by electrocardiography. The class given is functional. The settings on record: route intraperitoneal. The gist of the method: as §1
In test [4] the test system is Rattus norvegicus. Kind of test: Cardiovascular effect in anaesthetized Wistar rat assessed as mean arterial pressure at 40 mg/kg, ip after 60 mins. The class given is functional, Artery. As to conditions: route intraperitoneal. The essentials: (§2)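 Adult normotensive Wistar rats (250–300 g) under thiopental (60 mg/kg ip). Right carotid artery cannulated with a heparinised catheter (20 IU/mL in saline, flushed every 30 min) connected to a pressure transducer. Measurement began one hour after surgery. Compound given ip at 40 mg/kg in 0.5% methyl cellulose, with mean arterial pressure read at 0, 15, 30, 45 and 60 min.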

Test [5] relates to Rattus norvegicus. As to the kind of experiment: Effect on heart rate in anesthetized Wistar rat assessed as number of Q-T-intervals at 40 mg/kg, ip after 60 mins by electrocardiography. The settings on record: route intraperitoneal. The class given is functional. The gist of the method: as §1
The test system of test [6] is Rattus norvegicus. As to the kind of experiment: Effect on heart rate in anesthetized Wistar rat assessed as number of P-Q-intervals at 40 mg/kg, ip after 15 mins by electrocardiography. The class given is functional. As to conditions: route intraperitoneal. The essentials: as §1
The test system of test [7] is Rattus norvegicus. As to the kind of experiment: Antiarrhythmic activity in anaesthetized Wistar rat assessed as decrease in BaCl2-induced cardiac rhythm disturbance at 40 mg/kg, ip 60 mins before arrhythmogen challenge. Type of test: functional, organism-based. Details: dose 40 mg/kg. As to conditions: Heart. The gist of the method:
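Rats (thiopental 60 mg/kg ip anaesthesia) given test compound ip at 40 mg/kg, suspended in 0.5% aqueous methyl cellulose, 60 min before iv barium chloride (32 mg/kg) to evoke arrhythmia. Scored by reduction of rhythm disturbances (premature ventricular beats, ventricular tachycardia, fibrillation) and mortality.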

The test system of test [8] is Rattus norvegicus. As to the kind of experiment: Cardiovascular effect in anaesthetized Wistar rat assessed as mean arterial pressure at 40 mg/kg, ip after 45 mins. Type of test: functional, Artery. The settings on record: route intraperitoneal. The gist of the method: as §2
Test [9] concerns Rattus norvegicus. As to the kind of experiment: Effect on heart rate in anesthetized Wistar rat assessed as number of Q-T-intervals at 40 mg/kg, ip after 15 mins by electrocardiography. The class given is functional. The settings on record: route intraperitoneal. The essentials:
as §1

The test system of test [10] is Rattus norvegicus. Kind of test: Effect on heart rate in anesthetized Wistar rat assessed as number of Q-T-intervals at 40 mg/kg, ip after 45 mins by electrocardiography. The class given is functional. The settings on record: route intraperitoneal. The essentials: as §1
In test [11] the test system is Rattus norvegicus. As to the kind of experiment: Effect on heart rate in anesthetized Wistar rat assessed as number of P-Q-intervals at 40 mg/kg, ip after 60 mins by electrocardiography. Type of test: functional. The settings on record: route intraperitoneal. The gist of the method:
as §1

Test [12] concerns Rattus norvegicus. Kind of test: Effect on heart rate in anesthetized Wistar rat assessed as number of QRS complex at 40 mg/kg, ip after 15 mins by electrocardiography. Type of test: functional. As to conditions: route intraperitoneal. The essentials: as §1
Test [13] concerns Rattus norvegicus. As to the kind of experiment: Cardiovascular effect in anaesthetized Wistar rat assessed as mean arterial pressure at 40 mg/kg, ip after 30 mins. The class given is functional, Artery. As to conditions: route intraperitoneal. The essentials:
as §2

Test [14] concerns Rattus norvegicus. Kind of test: Vasorelaxation activity […] assessed as inhibition of norepinephrine-induced contraction of aorta ring at 0.1 mg/ml. Type of test: functional. The essentials:
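Isolated Wistar rat aorta rings in physiological salt solution at 37 °C, gassed 95% O2/5% CO2, isometric tension, 60 min equilibration. After contraction plateau, test compound (0.1 mg/mL) added cumulatively; EC50 (g/mL) derived from cumulative concentration–response curves against norepinephrine.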

Test [15] deals with Rattus norvegicus. Kind of test: Effect on heart rate in anesthetized Wistar rat assessed as number of beats per minutes at 40 mg/kg, ip after 45 mins by electrocardiography. The class given is functional. As to conditions: route intraperitoneal. The essentials: as §1
The test system of test [16] is Rattus norvegicus. Kind of test: Effect on heart rate in anesthetized Wistar rat assessed as number of P-Q-intervals at 40 mg/kg, ip after 45 mins by electrocardiography. Type of test: functional. As to conditions: route intraperitoneal. The gist of the method: as §1
For test [17], the species on record is Rattus norvegicus. Kind of test: NO release in Wistar rat by Griess reagent assay in presence of L-cysteine relative to control. Background: Griess reagent forms a coloured azo dye with nitrite.
Test [18] has as its system Rattus norvegicus. As to the kind of experiment: Effect on heart rate in anesthetized Wistar rat assessed as number of P-Q-intervals at 40 mg/kg, ip after 30 mins by electrocardiography. The class given is functional. As to conditions: route intraperitoneal. The essentials: as §1
Test [19] has as its system Rattus norvegicus. As to the kind of experiment: Cardiovascular effect in anaesthetized Wistar rat assessed as mean arterial pressure at 40 mg/kg, ip after 15 mins. Type of test: functional, Artery. As to conditions: route intraperitoneal. The essentials:
as §2

For test [20], the system named is Rattus norvegicus. As to the kind of experiment: Effect on heart rate in anesthetized Wistar rat assessed as number of beats per minutes at 40 mg/kg, ip after 60 mins by electrocardiography. The class given is functional. As to conditions: route intraperitoneal. The gist of the method: as §1
Test [21] has as its system Rattus norvegicus. Kind of test: Effect on heart rate in anesthetized Wistar rat assessed as number of beats per minutes at 40 mg/kg, ip after 30 mins by electrocardiography. The class given is functional. The settings on record: route intraperitoneal. The essentials:
as §1

For test [22], the system named is Rattus norvegicus. Kind of test: Effect on heart rate in anesthetized Wistar rat assessed as number of QRS complex at 40 mg/kg, ip after 45 mins by electrocardiography. The class given is functional. As to conditions: route intraperitoneal. The gist of the method: as §1
The test system of test [23] is Rattus norvegicus. As to the kind of experiment: Effect on heart rate in anesthetized Wistar rat assessed as number of QRS complex at 40 mg/kg, ip after 30 mins by electrocardiography. The class given is functional. The settings on record: route intraperitoneal. The essentials:
as §1

A word on the EC50: it is the concentration needed to bring the measured effect to its halfway point. On to `O=C(CO[N+](=O)[O-])NNC(=O)c1ccc(NCC(O)CN2C(=O)/C(=C/c3ccccc3O)S/C2=N/c2ccccc2)cc1` (stereo unspecified), for which the Activity in the test on Rattus norvegicus [1] is recorded as 74.4; in the test with Rattus norvegicus [2] it was 298.24; in the test on Rattus norvegicus [3], 20.8; with Rattus norvegicus [4], 76.24 mmHg; with Rattus norvegicus [5], 72.8; with Rattus norvegicus [6], 51.4. Also, the Activity in the test on Rattus norvegicus [8] stood at 64.32 mmHg; in the test with Rattus norvegicus [9], 73.2; with Rattus norvegicus [10] it was 75.4; with Rattus norvegicus [11], 52.8; in the test with Rattus norvegicus [12] it was 21.2; in the test on Rattus norvegicus [13], 72.44 mmHg. Besides, the Activity in the test with Rattus norvegicus [15] came to 279.28; in the test with Rattus norvegicus [16] it was 54.6; in the test on Rattus norvegicus [18] it was 54.2; in the test on Rattus norvegicus [19], 82.91 mmHg; in the test with Rattus norvegicus [20], 294.57; in the test with Rattus norvegicus [21], 291.85. Further, the Activity is on record as 23.4 in the test on Rattus norvegicus [22] and 22.4 with Rattus norvegicus [23]. The result in the test with Rattus norvegicus [7] was Active. In addition, the concentration for a half-maximal effect (EC50) with Rattus norvegicus [14] turned out to be 45.7 µg/mL (≈ 75.4 µM). Further, in the test listed under Rattus norvegicus [17], the “% NO release” value turned out to be 0.29%.

Take `O=C(CO[N+](=O)[O-])NNC(=O)c1ccc(NCC(O)CN2C(=O)/C(=C/c3cccc([N+](=O)[O-])c3)S/C2=N/c2ccccc2)cc1` (stereo unspecified): the Activity with Rattus norvegicus [1] was 72.4; with Rattus norvegicus [2], 318.61; in the test with Rattus norvegicus [3], 20.4; in the test with Rattus norvegicus [4], 90.29 mmHg; in the test on Rattus norvegicus [5], 70.4; in the test on Rattus norvegicus [6], 57. Also, the Activity is given as 85.87 mmHg in the test on Rattus norvegicus [8]; 71.4 in the test with Rattus norvegicus [9]; 71.8 in the test on Rattus norvegicus [10]; 55.6 in the test with Rattus norvegicus [11]; 21.4 in the test with Rattus norvegicus [12]; 85.08 mmHg in the test with Rattus norvegicus [13]. In addition, the Activity with Rattus norvegicus [15] worked out at 302.16; in the test on Rattus norvegicus [16], 56.2; in the test with Rattus norvegicus [18] it was 57.8; in the test on Rattus norvegicus [19], 87.32 mmHg; with Rattus norvegicus [20], 315.86; in the test with Rattus norvegicus [21], 295.46. Further, the Activity in the test with Rattus norvegicus [22] turned out to be 21.8; in the test with Rattus norvegicus [23], 22.4. The result in the test with Rattus norvegicus [7] was inactive. Also, in the test on Rattus norvegicus [14], the EC50 was 141 µg/mL (≈ 222 µM). The “% NO release” value in the test listed under Rattus norvegicus [17] was 0.21%.
